Source: ChEMBL document CHEMBL4732088, “Identification and optimization of piperlongumine analogues as potential antioxidant and anti-inflammatory agents via activation of Nrf2” (Eur J Med Chem, 2021)
Activity calls are given as the source filed them. The calls are words filed in the database; no cut-off is given here.

Key:
[1] = target: T1, Nuclear factor erythroid 2-related factor 2 (Mus musculus) (UniProt Q60795); assay: Activation of Nrf2 in mouse BV2 cells assessed as decrease in LPS-induced NO production pretreated with compound followed by LPS stimulation after 18 hrs by Griess reagent based assay; format: cell-based; conditions: BV-2, filed as activator, dose 5-20 µM
T1 sequence (whole entry): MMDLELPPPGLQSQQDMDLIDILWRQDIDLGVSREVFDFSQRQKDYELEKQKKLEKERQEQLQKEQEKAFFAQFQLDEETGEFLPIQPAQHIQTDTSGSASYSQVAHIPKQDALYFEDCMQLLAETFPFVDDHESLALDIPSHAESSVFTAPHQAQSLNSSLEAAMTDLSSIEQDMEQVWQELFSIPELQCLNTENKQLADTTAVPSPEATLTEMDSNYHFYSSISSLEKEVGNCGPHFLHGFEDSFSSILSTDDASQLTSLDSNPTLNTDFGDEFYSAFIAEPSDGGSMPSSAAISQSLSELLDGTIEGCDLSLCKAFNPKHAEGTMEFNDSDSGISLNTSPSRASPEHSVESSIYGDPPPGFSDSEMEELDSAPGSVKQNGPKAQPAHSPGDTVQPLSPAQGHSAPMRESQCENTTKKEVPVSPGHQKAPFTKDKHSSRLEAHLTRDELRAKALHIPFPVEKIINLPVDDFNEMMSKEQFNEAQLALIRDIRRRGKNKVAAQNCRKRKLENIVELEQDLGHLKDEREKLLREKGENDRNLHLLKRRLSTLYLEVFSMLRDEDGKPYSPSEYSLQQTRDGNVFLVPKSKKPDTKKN
Outline: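 BV2 microglia pretreated with compound, then LPS (1µg/mL) for 18 h; NO in medium measured by Griess method; mean ± SD, n = 3.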

[2] = system: PC-12; assay: Protection against H2O2-induced mitochondrial dysfunction in rat PC12 cells assessed as change in mitochondrial membrane potential at 5 uM pretreated with compound followed by H2O2 addition by JC-1 staining based flow cytometry (reference value: 78.7 %); format: functional
Outline: (§1)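 Mitochondrial membrane potential in PC12 cells pretreated with compound (5, 10, 20 μM), then exposed to H₂O₂ (200 μM) or 6-OHDA (150 μM). JC-1 staining, red-to-green fluorescence shift read by flow cytometry. Mean ± SD, n = 3.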

[3] = system: PC-12; assay: Protection against 6-OHDA-induced mitochondrial dysfunction in rat PC12 cells assessed as change in mitochondrial membrane potential at 5 uM pretreated with compound followed by 6-OHDA addition by JC-1 staining based flow cytometry (reference value: 73.2 %); format: functional; outline: as §1
[4] = system: PC-12; assay: Protection against 6-OHDA-induced mitochondrial dysfunction in rat PC12 cells assessed as change in mitochondrial membrane potential loss at 20 uM pretreated with compound followed by 6-OHDA addition by JC-1 staining based flow cytometry (reference value: 26.8 %); format: functional; outline: as §1
[5] = system: PC-12; assay: Protection against H2O2-induced apoptosis in rat PC12 cells assessed as early apoptotic cells at 5 uM incubated for 24 hrs by annexin V FITC/propidium iodide staining based flow cytometry (reference value: 3.9 %); format: functional
[6] = system: PC-12; assay: Protection against H2O2-induced apoptosis in rat PC12 cells assessed as necrotic cells at 5 uM incubated for 24 hrs by annexin V FITC/propidium iodide staining based flow cytometry (reference value: 0.6 %); format: functional
[7] = system: PC-12; assay: Protection against H2O2-induced apoptosis in rat PC12 cells assessed as early apoptotic cells at 10 uM incubated for 24 hrs by annexin V FITC/propidium iodide staining based flow cytometry (reference value: 3.9 %); format: functional
[8] = system: PC-12; assay: Protection against H2O2-induced apoptosis in rat PC12 cells assessed as early apoptotic cells at 20 uM incubated for 24 hrs by annexin V FITC/propidium iodide staining based flow cytometry (reference value: 3.9 %); format: functional
[9] = system: PC-12; assay: Protection against 6-OHDA-induced apoptosis in rat PC12 cells assessed as early apoptotic cells at 5 uM incubated for 24 hrs by annexin V FITC/propidium iodide staining based flow cytometry (reference value: 19.2 %); format: functional
[10] = system: PC-12; assay: Protection against 6-OHDA-induced apoptosis in rat PC12 cells assessed as necrotic cells at 5 uM incubated for 24 hrs by annexin V FITC/propidium iodide staining based flow cytometry (reference value: 1.1 %); format: functional
[11] = system: PC-12; assay: Prevention of 6-OHDA-induced calcium overload in rat PC12 cells assessed as reduction in intracellular free calcium by measuring mean fluorescence intensity at 20 uM pretreated with compound followed by 6-OHDA addition measured after 24 hrs by Fluo-3AM based fluorescence assay (reference value: 6708.18%); format: functional
[12] = target: T2, Nuclear factor erythroid 2-related factor 2 (Rattus norvegicus) (UniProt O54968); assay: Activation of Nrf2 in rat PC12 cells assessed as increase in GCLC protein level after 24 hrs by Western blot analysis; format: cell-based; conditions: PC-12, filed as activator, dose 5-20 µM
T2 sequence (whole entry): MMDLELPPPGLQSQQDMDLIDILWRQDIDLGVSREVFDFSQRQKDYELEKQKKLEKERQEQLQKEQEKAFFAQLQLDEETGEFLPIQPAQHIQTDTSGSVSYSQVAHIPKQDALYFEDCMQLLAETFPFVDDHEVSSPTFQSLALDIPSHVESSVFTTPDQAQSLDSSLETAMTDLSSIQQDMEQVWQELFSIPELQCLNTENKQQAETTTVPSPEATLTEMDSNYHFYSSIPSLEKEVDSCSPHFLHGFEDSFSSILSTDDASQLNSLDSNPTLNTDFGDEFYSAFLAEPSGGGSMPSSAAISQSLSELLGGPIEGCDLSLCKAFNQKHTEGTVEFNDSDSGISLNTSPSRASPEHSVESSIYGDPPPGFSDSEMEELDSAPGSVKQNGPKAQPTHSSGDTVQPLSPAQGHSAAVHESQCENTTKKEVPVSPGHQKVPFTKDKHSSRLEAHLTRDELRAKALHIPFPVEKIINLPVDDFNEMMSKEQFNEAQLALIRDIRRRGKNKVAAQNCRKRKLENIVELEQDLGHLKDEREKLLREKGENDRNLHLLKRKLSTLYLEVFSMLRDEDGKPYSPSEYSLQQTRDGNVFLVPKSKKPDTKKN
Outline: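 PC12 cells treated with compound for 24 h at rising concentrations; NQO1, HO-1, TrxR1, GCLM, GCLC protein detected by Western blot.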

[13] = system: PC-12; assay: Neuroprotective activity against 6-OHDA-induced cell death in rat PC12 cells assessed as cell viability at 20 uM preincubated for 30 mins in presence of ZNPP […] and measured after 24 hrs by MTT assay; format: functional, cell-based; conditions: time 24.5 hrs
[14] = target: T1, Nuclear factor erythroid 2-related factor 2 (Mus musculus); assay: Activation of Nrf2 in mouse BV2 cells assessed as upregulation of Nrf2 protein expression after 24 hrs by Western blot analysis; format: cell-based; conditions: BV-2, filed as activator, dose 5-20 µM
Outline: (§2)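 BV2 microglia exposed to compound for 24 h over a concentration series; Nrf2, NQO1, HO-1, TrxR1, GCLM and GCLC protein levels read by Western blot.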

[15] = target: T1, Nuclear factor erythroid 2-related factor 2 (Mus musculus); assay: Activation of Nrf2 in mouse BV2 cells assessed as upregulation of HO-1 protein expression after 24 hrs by Western blot analysis; format: cell-based; conditions: BV-2, filed as activator, dose 5-20 µM; outline: as §2
[16] = target: T1, Nuclear factor erythroid 2-related factor 2 (Mus musculus); assay: Activation of Nrf2 in mouse BV2 cells assessed as upregulation of NQO-1 protein expression after 24 hrs by Western blot analysis; format: cell-based; conditions: BV-2, filed as activator, dose 5-20 µM; outline: as §2
[17] = target: T1, Nuclear factor erythroid 2-related factor 2 (Mus musculus); assay: Activation of Nrf2 in mouse BV2 cells assessed as upregulation of GCLC protein expression after 24 hrs by Western blot analysis; format: cell-based; conditions: BV-2, filed as activator, dose 5-20 µM; outline: as §2

## CCN(C)C(=O)N1CCN(C(=O)/C=C/c2ccc(F)cc2)C1=O
[1]
  Activity: Dose-dependent effect
[2]
  Activity: 86.7%
[3]
  Activity: 79.4%
[4]
  Activity: 10.7%
[5]
  Activity: 5.1%
[6]
  Activity: 0.9%
[7]
  Activity: 2.1%
[8]
  Activity: 2.3%
[9]
  Activity: 11.1%
[10]
  Activity: 1%
[11]
  Flu intensity: 4161.82
[12]
  Activity: Dose-dependent effect
[13]
  Activity: inactive
[14]
  Activity: Dose-dependent effect
[15]
  Activity: Dose-dependent effect
[16]
  Activity: Dose-dependent effect
[17]
  Activity: Dose-dependent effect
